# Values joined by “and” are separate entries in the source; they are usually repeats but may differ in a detail not shown here. Identical values can stand only once.
# Tests used:
# [1] = tested on: GL-1 canine B-cell lymphoma line; experiment: Annexin V-FITC/PI apoptosis detection by flow cytometry, GL-1 cells; type: cell-based
# Summary of the method: (§1)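 Cells were seeded at 100,000 per well in fresh medium holding 0, 5, 10 or 20 µM test compound, alongside a vehicle control. They were exposed 24 or 48 h at 37 °C, 5% CO2. Apoptosis was read by Annexin V-FITC/PI staining and flow cytometry, in triplicate. Lines were kept as suspensions in DMEM with P/S, plus 10% FBS (17-71, GL-1) or 20% FBS (CA46). Time and concentration effects were tested by 2-way ANOVA with Tukey or Dunnett post hoc.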
# [2] = molecular target: T1, caspase-3 (Canis lupus familiaris, UniProt Q8MKI5); experiment: Caspase-3 colorimetric assay in cell lysate, 17-71 cells; type: cell-based, canine; conditions: 10 or 20 µM, incubation ≤ 4 hours
# T1 sequence (Q8MKI5 29-277): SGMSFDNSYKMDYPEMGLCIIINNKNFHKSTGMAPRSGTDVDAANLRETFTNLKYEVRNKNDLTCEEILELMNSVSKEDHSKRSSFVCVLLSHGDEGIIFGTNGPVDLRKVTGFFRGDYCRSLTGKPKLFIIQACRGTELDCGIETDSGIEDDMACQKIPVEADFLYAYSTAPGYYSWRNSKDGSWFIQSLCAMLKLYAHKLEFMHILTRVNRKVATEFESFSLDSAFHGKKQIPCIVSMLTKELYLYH
# Summary of the method: (§2)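 Lymphoma cells were exposed to 10 or 20 µM test compound for 0, 1, 2, 4, 24 and 48 h at 37 °C, 5% CO2; hour 0 served as vehicle control. Lysates from 2 million cells per time point went into a colorimetric caspase-3 assay read at 405 nm, run in duplicate. Time points were compared to control by one-way ANOVA with Dunnett's test.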
# [3] = Plasma concentration during 48-hour IV constant rate infusion in healthy dogs; type: in vivo; conditions: dog, IV CRI
# [4] = Pharmacokinetics after single oral administration in healthy dogs; type: in vivo; conditions: dog; for AUC o-inf. / Cmax / F (absolute oral bioavailability) / Oral clearance / Tmax / t1/2 K10 (terminal elimination half-life): 1 mg/kg oral
# Summary of the method: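 Same six dogs in crossover, two-week washout. Test compound in 2-hydroxypropyl-β-cyclodextrin/sterile water was given once at 1.0 mg/kg as a 5-min oral slurry. Plasma was sampled at 0, 15, 30, 45, 60, 120, 240, 480, 720 min and 24 h and quantified by LC-ES/MS/MS. A one-compartment absorption model gave K01 and K10, Cmax and Tmax; Clo = dose/AUC0-inf; F = AUC oral/AUC IV × dose ratio.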
# [5] = Toxicity assessment of 48-hour IV constant rate infusion in healthy dogs; type: in vivo; conditions: dog
# Summary of the method: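 Four healthy dogs from the kinetic study received IV test compound as a 10-min loading dose, then a constant-rate maintenance infusion for 48 h. […] Haematologic, non-haematologic and gastrointestinal effects were checked weekly for 4 weeks.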
# [6] = tested on: 17-71 canine B-cell lymphoma line; experiment: Annexin V-FITC/PI apoptosis detection by flow cytometry, 17-71 cells; type: cell-based
# Summary of the method: as §1
# [7] = Pharmacokinetics after single IV bolus in healthy dogs; type: in vivo; conditions: dog
# Summary of the method: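 Six healthy hound dogs, crossover design with two-week washout. Test compound was freshly made at 15 mg/ml in 2-hydroxypropyl-β-cyclodextrin/sterile water and given at 1.0 mg/kg as a 10-min IV bolus. Jugular plasma was taken at 0-720 min and 24 h and assayed by LC-ES/MS/MS (deuterated internal standard). AUC and AUMC were taken by linear trapezoid extrapolated to infinity; A and B came from a two-compartment fit by residuals; Cls = dose/AUC.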
# [8] = molecular target: T1, caspase-3; experiment: Caspase-3 colorimetric assay in cell lysate, GL-1 cells; type: cell-based, canine; conditions: 10 or 20 µM, incubation ≤ 4 hours
# Summary of the method: as §2
# [9] = molecular target: T2, caspase-3 (Homo sapiens, UniProt P42574); experiment: Caspase-3 colorimetric assay in cell lysate, CA46 cells; type: cell-based; conditions: 10 or 20 µM, incubation ≤ 4 hours
# T2 sequence (P42574 29-277): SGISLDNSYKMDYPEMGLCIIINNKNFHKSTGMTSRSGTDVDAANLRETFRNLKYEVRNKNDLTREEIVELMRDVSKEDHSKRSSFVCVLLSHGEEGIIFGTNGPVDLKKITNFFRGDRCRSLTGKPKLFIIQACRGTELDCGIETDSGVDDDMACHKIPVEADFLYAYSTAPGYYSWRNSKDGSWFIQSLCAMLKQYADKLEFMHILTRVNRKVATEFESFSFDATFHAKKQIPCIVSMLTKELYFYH
# Summary of the method: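 CA46 human B-cell lymphoma cells, grown in suspension in DMEM with 20% FBS and P/S at 37 °C, 5% CO2, were exposed to test compound at 10 or 20 µM for 0, 1, 2, 4, 24 and 48 h. Lysate from 2 million cells per time point was assayed with a colorimetric caspase-3 kit read at 405 nm, in duplicate. Activity was compared with vehicle-treated cells (hour 0) by one-way ANOVA and Dunnett's test.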
# [10] = tested on: CA46 human B-cell lymphoma line; experiment: Annexin V-FITC/PI apoptosis detection by flow cytometry, CA46 cells; type: cell-based
# Summary of the method: as §1
# [11] = 1 mg/kg IV, individual dogs A-F, 1 mg/kg
smiles,measurement,setting,value
C=CCc1cccc(/C=N/NC(=O)CN2CCN(Cc3ccccc3)CC2)c1O [PAC-1],apoptosis,"[1]; 48 hour, 10 µM",~ 25%
same,cells remaining viable,"[1]; 48 hours, 20 µM",~ 60%
same,caspase-3 activity in cell lysate vs vehicle-treated control cells,[2],failed to significantly increase
same,plasma concentration after 6 hours of infusion,"[3]; average LD 5.8 mg/kg and MD 2.3 mg/kg/hour, n=4",10.7 ± 2.0 µM
same,plateau plasma concentration,[3]; following completion of the first 24 hours,~ 18 µM
same,time of average peak plasma concentration following ingestion,[4]; 1.0 mg/kg oral,45 min
same,AUC o-inf.,"[4]; Mean ± SD, n=6",310.5 ± 158.5 ng/mL/h
same,Cmax,"[4]; Mean ± SD, n=6",77.0 ± 37.5 ng/mL
same,F (absolute oral bioavailability),"[4]; Mean ± SD, n=6",17.8 ± 9.5%
same,Oral clearance,"[4]; Mean ± SD, n=6",136 ± 79.6 L/h
same,Tmax,"[4]; Mean ± SD, n=6",0.84 ± 0.28 h
same,t1/2 K10 (terminal elimination half-life),"[4]; Mean ± SD, n=6",2.08 ± 0.26 h
same,AUC o-inf.,"[4]; individual dogs A-F, 1 mg/kg",271 ng/mL/h and 408 ng/mL/h and 117 ng/mL/h and 508 ng/mL/h and 145 ng/mL/h and 414 ng/mL/h
same,Cmax,"[4]; individual dogs A-F, 1 mg/kg",63.9 ng/mL and 127 ng/mL and 31 ng/mL and 108 ng/mL and 43 ng/mL and 89 ng/mL
same,F (absolute oral bioavailability),"[4]; individual dogs A-F, 1 mg/kg",16% and 17% and 8% (2×) and 31% and 27%
same,Oral clearance,"[4]; individual dogs A-F, 1 mg/kg",137 L/h and 77 L/h and 236 L/h and 61 L/h and 230 L/h and 75 L/h
same,Tmax,"[4]; individual dogs A-F, 1 mg/kg",1.09 h and 0.51 h and 0.90 h and 1.07 h and 0.45 h and 0.99 h
same,t1/2 K10 (terminal elimination half-life),"[4]; individual dogs A-F, 1 mg/kg",2.02 h and 1.83 h and 1.86 h and 2.40 h and 1.97 h and 2.42 h
same,gastrointestinal toxicity,"[5]; 48-hour CRI, 4 week monitoring, n=4",no clinically overt gastrointestinal toxicity
same,ALT,"[5]; 48-hour CRI, Day 0",46.7 ± 34.1 U/L
same,Calcium,"[5]; 48-hour CRI, Day 0",10.3 ± 0.1 mg/dL
same,Creatinine,"[5]; 48-hour CRI, Day 0",0.9 ± 0.2 mg/dL
same,Hematocrit,"[5]; 48-hour CRI, Day 0",53.0 ± 3.8%
same,Lymphocyte,"[5]; 48-hour CRI, Day 0",1.9 ± 0.3 ×10^3
same,Neutrophil,"[5]; 48-hour CRI, Day 0",5.4 ± 1.0 ×10^3
same,Phosphorous,"[5]; 48-hour CRI, Day 0",3.7 ± 0.4 mg/dL
same,Platelet,"[5]; 48-hour CRI, Day 0",1.9 ± 0.4 ×10^5
same,WBC,"[5]; 48-hour CRI, Day 0",8.2 ± 1.5 ×10^3
same,ALT,"[5]; 48-hour CRI, Day 7",57.0 ± 34.6 U/L
same,Calcium,"[5]; 48-hour CRI, Day 7",10.5 ± 0.3 mg/dL
same,Creatinine,"[5]; 48-hour CRI, Day 7",1.0 ± 0.3 mg/dL
same,Hematocrit,"[5]; 48-hour CRI, Day 7",55.4 ± 1.3%
same,Lymphocyte,"[5]; 48-hour CRI, Day 7",1.3 ± 0.2 ×10^3
same,Neutrophil,"[5]; 48-hour CRI, Day 7",5.0 ± 0.5 ×10^3
same,Phosphorous,"[5]; 48-hour CRI, Day 7",2.9 ± 0.9 mg/dL
same,Platelet,"[5]; 48-hour CRI, Day 7",1.8 ± 0.3 ×10^5
same,WBC,"[5]; 48-hour CRI, Day 7",7.0 ± 0.4 ×10^3
same,ALT,"[5]; 48-hour CRI, Day 14",56.3 ± 46.7 U/L
same,Calcium,"[5]; 48-hour CRI, Day 14",10.2 ± 0.4 mg/dL
same,Creatinine,"[5]; 48-hour CRI, Day 14",0.9 ± 0.1 mg/dL
same,Hematocrit,"[5]; 48-hour CRI, Day 14",49.3 ± 6.0%
same,Lymphocyte,"[5]; 48-hour CRI, Day 14",1.9 ± 0.7 ×10^3
same,Neutrophil,"[5]; 48-hour CRI, Day 14",4.3 ± 0.9 ×10^3
same,Phosphorous,"[5]; 48-hour CRI, Day 14",3.6 ± 0.3 mg/dL
same,Platelet,"[5]; 48-hour CRI, Day 14",2.0 ± 0.4 ×10^5
same,WBC,"[5]; 48-hour CRI, Day 14",7.0 ± 0.4 ×10^3
same,ALT,"[5]; 48-hour CRI, Day 21",49.7 ± 29.0 U/L
same,Calcium,"[5]; 48-hour CRI, Day 21",10.4 ± 0.4 mg/dL
same,Creatinine,"[5]; 48-hour CRI, Day 21",1.0 ± 0.2 mg/dL
same,Hematocrit,"[5]; 48-hour CRI, Day 21",50.6 ± 3.4%
same,Lymphocyte,"[5]; 48-hour CRI, Day 21",1.5 ± 0.2 ×10^3
same,Neutrophil,"[5]; 48-hour CRI, Day 21",5.9 ± 0.3 ×10^3
same,Phosphorous,"[5]; 48-hour CRI, Day 21",3.4 ± 0.4 mg/dL
same,Platelet,"[5]; 48-hour CRI, Day 21",2.2 ± 0.8 ×10^5
same,WBC,"[5]; 48-hour CRI, Day 21",8.4 ± 0.6 ×10^3
same,tolerability of CRI giving ≥ 10 µM for ≥ 24 hours,"[5]; IV CRI, n=4",well-tolerated by all dogs
same,cells staining only for Annexin-V-FITC (early apoptosis),"[6]; 48 hour, 20 µM",approximately 70%
same,apoptotic cells,"[6]; 48 hours, PAC-1 ≥ 10 µM",≥ 60%
same,"A (Y intercept, distribution phase)","[7]; 1 mg/kg IV, Mean ± SD, n=6",1483.8 ± 723.0 ng/mL
same,AUC0-inf,"[7]; 1 mg/kg IV, Mean ± SD, n=6",1740 ± 309.6 ngxhr/ml
same,AUMC0-inf,"[7]; 1 mg/kg IV, Mean ± SD, n=6",4805 ± 1211 ngxhrxhr/ml
same,"B (Y intercept, elimination phase)","[7]; 1 mg/kg IV, Mean ± SD, n=6",249.0 ± 172.9 ng/mL
same,Cls (total body clearance),"[7]; 1 mg/kg IV, Mean ± SD, n=6",9.578 ± 1.26 mL/min/kg
same,Vdc (volume of distribution in central compartment),"[7]; 1 mg/kg IV, Mean ± SD, n=6",0.678 ± 0.254 L/kg
same,Vdss (volume of distribution at steady state),"[7]; 1 mg/kg IV, Mean ± SD, n=6",1.643 ± 0.497 L/kg
same,Vdβ (volume of distribution in terminal elimination phase),"[7]; 1 mg/kg IV, Mean ± SD, n=6",2.698 ± 0.865 L/kg
same,t1/2 β (terminal elimination half-life),"[7]; 1 mg/kg IV, Mean ± SD, n=6",3.12 ± 0.67 h
same,"A (Y intercept, distribution phase)",[7]; [11],1065 ng/mL and 2598 ng/mL and 908 ng/mL and 2199 ng/mL and 1119 ng/mL and 1014 ng/mL
same,AUC0-inf,[7]; [11],1730 ngxhr/ml and 2339 ngxhr/ml and 1468 ngxhr/ml and 1645 ngxhr/ml and 1709 ngxhr/ml and 1549 ngxhr/ml
same,AUMC0-inf,[7]; [11],4751 ngxhrxhr/ml and 6167 ngxhrxhr/ml and 3693 ngxhrxhr/ml and 3802 ngxhrxhr/ml and 4247 ngxhrxhr/ml and 6174 ngxhrxhr/ml
same,"B (Y intercept, elimination phase)",[7]; [11],288 ng/ml and 584 ng/ml and 138 ng/ml and 176 ng/ml and 154 ng/ml (2×)
same,Cls (total body clearance),[7]; [11],9.63 mL/min/kg and 7.13 mL/min/kg and 10 mL/min/kg and 10.1 mL/min/kg and 9.75 mL/min/kg and 10.8 mL/min/kg
same,Vdc (volume of distribution in central compartment),[7]; [11],0.739 L/kg and 0.314 L/kg and 0.957 L/kg and 0.421 L/kg and 0.786 L/kg and 0.856 L/kg
same,Vdss (volume of distribution at steady state),[7]; [11],1.587 L/kg and 1.127 L/kg and 1.715 L/kg and 1.405 L/kg and 1.454 L/kg and 2.574 L/kg
same,Vdβ (volume of distribution in terminal elimination phase),[7]; [11],2.260 L/kg and 1.380 L/kg and 3.145 L/kg and 2.699 L/kg and 2.736 L/kg and 3.968 L/kg
same,t1/2 β (terminal half-life),[7]; [11],2.71 h and 2.24 h and 3.20 h and 3.08 h and 3.24 h and 4.26 h
same,average peak plasma concentration,"[7]; 1.0 mg/kg bolus IV, immediately following completion of infusion",2.8 ± 0.6 µM
same,caspase-3 activity in cell lysate vs vehicle-treated control cells,[8],failed to significantly increase
same,caspase-3 activity in cell lysate vs vehicle-treated control cells,[9],failed to significantly increase
same,fraction of apoptotic cells,[10]; 24 hour exposure,20–35%
same,apoptosis,"[10]; 48 hour, 10 µM",≥ 50%
same,cells undergone apoptosis,"[10]; 48 hours, PAC-1 ≥10 µM",greater than 50%

# From PMC3182491 (Investigational new drugs, 2010)
